Measured values taken from ChEMBL document CHEMBL1155638, “Anti-AIDS agents 38. Anti-HIV activity of 3-O-acyl ursolic acid derivatives” (J Nat Prod, 2000).

Experiments:
[1] = tested on: Human immunodeficiency virus 1; assay: Antiviral activity against HIV1 replication in human H9 cells; conditions: for Activity: human, h9; for EC50: Homo sapiens, H9
H9 (human) = assay: Cytotoxicity against human H9 cells assessed as growth inhibition after 4 days
[2] = Therapeutic index, IC50 for human T-lymphoid H9 cells to EC50 for HIV1 3B isolate; type: cell-based; conditions: read-out: Ratio IC50/EC50
Outline: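 Ratio of IC50 (Coulter count, mock-infected H9 cells, 4 days) to EC50 (p24 ELISA, HIV-1 IIIB-infected H9 cells, 4 days), both determined in parallel within the same assay.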

Structure (SMILES): C[C@H]1[C@H](C)CC[C@]2(C(=O)O)CC[C@]3(C)C(=CC[C@@H]4[C@@]5(C)CC[C@H](OC(=O)C(C)(C)CC(=O)O)C(C)(C)[C@@H]5CC[C@]43C)[C@H]12
- Activity [1]: Not Active
- IC50 (H9 (human); H9, 96 h): 30.7 µM

Structure (SMILES): C=C(C)[C@@H]1CC[C@]2(C(=O)O)CC[C@]3(C)[C@H](CC[C@@H]4[C@@]5(C)CC[C@H](O)C(C)(C)[C@@H]5CC[C@]43C)[C@@H]12 [BETULINIC ACID]
- selectivity ratio [2]: 9.2
- IC50 (H9 (human); H9, 96 h): 12.9 µM

Structure (SMILES): C[C@H]1[C@H](C)CC[C@]2(C(=O)O)CC[C@]3(C)C(=CC[C@@H]4[C@@]5(C)CC[C@H](OC(=O)CCCC(=O)O)C(C)(C)[C@@H]5CC[C@]43C)[C@H]12
- selectivity ratio [2]: 4.8
- EC50 [1]: 6.4 µM
- IC50 (H9 (human); H9, 96 h): 30.7 µM

Structure (SMILES): CC1(C)CC[C@]2(C(=O)O)CC[C@]3(C)C(=CC[C@@H]4[C@@]5(C)CC[C@H](O)C(C)(C)[C@@H]5CC[C@]43C)[C@@H]2C1 [OLEANOLIC_ACID]
- selectivity ratio [2]: 12.9

Structure (SMILES): C[C@H]1[C@H](C)CC[C@]2(C(=O)O)CC[C@]3(C)C(=CC[C@@H]4[C@@]5(C)CC[C@H](OC(=O)COCC(=O)O)C(C)(C)[C@@H]5CC[C@]43C)[C@H]12
- selectivity ratio [2]: 156
- EC50 [1]: 0.31 µM
- IC50 (H9 (human); H9, 96 h): 48.2 µM

Structure (SMILES): CC1(C)CC[C@]2(C(=O)O)CC[C@]3(C)C(=CC[C@@H]4[C@@]5(C)CC[C@H](OC(=O)CC(C)(C)C(=O)O)C(C)(C)[C@@H]5CC[C@]43C)[C@@H]2C1
- selectivity ratio [2]: 22300

Structure (SMILES): CC(C)CC(=O)O[C@H]1CC[C@]2(C)[C@H]3CC=C4[C@@H]5[C@@H](C)[C@H](C)CC[C@]5(C(=O)O)CC[C@@]4(C)[C@]3(C)CC[C@H]2C1(C)C
- Activity [1]: Not Active
- IC50 (H9 (human); H9, 96 h): > 18.5 µM

Structure (SMILES): C=C(C)[C@@H]1CC[C@]2(C(=O)O)CC[C@]3(C)[C@H](CC[C@@H]4[C@@]5(C)CC[C@H](OC(=O)CC(C)(C)C(=O)O)C(C)(C)[C@@H]5CC[C@]43C)[C@@H]12 [BEVIRIMAT]
- selectivity ratio [2]: > 20000
- EC50 [1]: < 0.00035 µM
- IC50 (H9 (human); H9, 96 h): 7 µM

Structure (SMILES): C[C@@H]1CC[C@]2(C(=O)O)CC[C@]3(C)C(=CC[C@@H]4[C@@]5(C)CC[C@H](O)C(C)(C)[C@@H]5CC[C@]43C)[C@@H]2[C@]1(C)O [POMOLIC ACID]
- selectivity ratio [2]: 16.3
- EC50 [1]: 3 µM

Structure (SMILES): C[C@H]1[C@H](C)CC[C@]2(C(=O)O)CC[C@]3(C)C(=CC[C@@H]4[C@@]5(C)CC[C@H](OC(=O)CC(C)(C)C(=O)O)C(C)(C)[C@@H]5CC[C@]43C)[C@H]12
- selectivity ratio [2]: 23.6
- EC50 [1]: 2.1 µM
- IC50 (H9 (human); H9, 96 h): 49.5 µM

Structure (SMILES): C[C@H]1[C@H](C)CC[C@]2(C(=O)O)CC[C@]3(C)C(=CC[C@@H]4[C@@]5(C)CC[C@H](OC(=O)CCC(=O)O)C(C)(C)[C@@H]5CC[C@]43C)[C@H]12
- selectivity ratio [2]: 2.9
- EC50 [1]: 15.3 µM
- IC50 (H9 (human); H9, 96 h): 44.9 µM

Structure (SMILES): C[C@H]1[C@H](C)CC[C@]2(C(=O)O)CC[C@]3(C)C(=CC[C@@H]4[C@@]5(C)CC[C@H](OC(=O)CC(C)(C)C)C(C)(C)[C@@H]5CC[C@]43C)[C@H]12
- Activity [1]: Not Active
- IC50 (H9 (human); H9, 96 h): > 18 µM

Structure (SMILES): C[C@H]1[C@H](C)CC[C@]2(C(=O)O)CC[C@]3(C)C(=CC[C@@H]4[C@@]5(C)CC[C@H](OC(=O)CC(C)(C)CC(=O)O)C(C)(C)[C@@H]5CC[C@]43C)[C@H]12
- Activity [1]: Not Active
- IC50 (H9 (human); H9, 96 h): 7 µM

Structure (SMILES): C[C@H]1[C@H](C)CC[C@]2(C(=O)O)CC[C@]3(C)C(=CC[C@@H]4[C@@]5(C)CC[C@H](O)C(C)(C)[C@@H]5CC[C@]43C)[C@H]12
- IC50 (H9 (human); h9): 1.8 µM
